Assay results reported in article PMC11062432 (The Plant Cell, 2023).
Bridge positions count the residues as written; N and C are the ends. Ends that are not written are not given here.

Assays:
[1] = tested on: plasma membrane H^+-ATPase2; conditions: roots; ref Haruta et al. 2014; cited from earlier work
root growth = conditions: overexpression or application of the peptide; ref Matos et al. 2008; Li et al. 2022; cited from earlier work
BUPS2 = assay: Pull-down assay, BUPS2 ectodomain; type: binding, Arabidopsis thaliana; conditions: Flag-tagged ectodomain, His-tagged ZmRALFs
Summary of the method: (§1)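 FLAG-tagged Arabidopsis receptor ectodomains (from earlier work) were mixed with maize RALF mature peptides. The peptides were TrxA-His fusions expressed in E. coli BL21 (1 mm IPTG, 30 °C, 3–4 h), Ni-NTA-purified and desalted. The mix sat in 20 mm Tris pH 7.5, 1% CA630, rotating at 4 °C for 2 h. Ni-NTA beads were then added for 2 h more, followed by 5 washes. Read-out: SDS-PAGE and Western blot, anti-His and anti-FLAG.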

ANX2 = assay: Pull-down assay, ANX2 ectodomain; type: binding, Arabidopsis thaliana; conditions: Flag-tagged ectodomain, His-tagged ZmRALFs
Summary of the method: as §1

CrRLK1Ls = assay: Interaction of RALFs with CrRLK1Ls, overall; type: binding; conditions: discussion summary
ANX1 = assay: Pull-down assay, ANX1 ectodomain; type: binding, Arabidopsis thaliana; conditions: Flag-tagged ectodomain, His-tagged ZmRALFs
Summary of the method: as §1

BUPS1 = assay: Pull-down assay, BUPS1 ectodomain; type: binding, Arabidopsis thaliana; conditions: Flag-tagged ectodomain, His-tagged ZmRALFs
Summary of the method: as §1

ZmLLG2 = assay: Pull-down assay, ZmLLG2; type: binding, Zea mays; conditions: MBP-tagged LLG, His-tagged RALFs
Summary of the method: (§2)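 MBP-tagged maize partners were expressed in E. coli BL21 (0.1–0.5 mm IPTG, 30 °C, 3–4 h), amylose-purified, eluted with maltose and desalted. Partners: LLGs without signal peptide, PEX2 N-terminal LRR domain, PEX4. Each was incubated with His-tagged maize RALFs in 20 mm Tris pH 7.5, 1% CA630 at 4 °C for 2 h, then Ni-NTA pull-down for 2 h and 5 washes. Read-out: SDS-PAGE and Western blot, anti-His and anti-MBP.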

ZmPEX2 = assay: Pull-down assay, LRR domain of ZmPEX2; type: binding, Zea mays; conditions: MBP-tagged N-terminal LRR domain of ZmPEX2, ZmRALFs
Summary of the method: as §2

ZmLLG1 = assay: Pull-down assay, ZmLLG1; type: binding, Zea mays; conditions: MBP-tagged LLG, His-tagged RALFs
Summary of the method: as §2

ZmPEX4 = assay: Pull-down assay, full-length ZmPEX4; type: binding, Zea mays; conditions: MBP-tagged full-length ZmPEX4, ZmRALFs
Summary of the method: as §2

[2] = target: 6xHis-ZmRALF3 (predicted mature peptide, pET53-DEST, refolded) (maize (Zea mays)); assay: MST
[3] = target: 6xHis-ZmRALF2 (predicted mature peptide, pET53-DEST, refolded) (maize (Zea mays)); assay: MST
[4] = target: 6xHis-ZmRALF1 (predicted mature peptide, pET53-DEST, refolded) (maize (Zea mays)); assay: MST

AtRALF1: Clade IA Arabidopsis RALF (ATTKYISYQSLKRNSVPCSRRGASYYNCQNGAQANPYSRGCSKIARCRS; not fully specified; ends and bridges not checked; UniProt Q9SRY3 72-120, looked up)
effect on H^+-ATPase2 via FER [1]: inhibition of plasma membrane H^+-ATPase2 explaining extracellular alkalinization | effect on root growth (root growth): inhibited rapid root growth

MARLALVAAVVLCLLLATGPQGAISAEGMVSFDNLISCKVLGNCDKNLGPEASRPGKPANDYTRGCNPITGCRG (disulfide (positions not given here)) [ZmRALF1]
interaction in pull-down (BUPS2): very weak interaction | interaction in pull-down (ANX2): did not interact with Arabidopsis CrRLK1Ls | interaction with CrRLK1Ls in words (CrRLK1Ls): very low (almost unspecific) binding | interaction in pull-down (ANX1): did not interact with Arabidopsis CrRLK1Ls | interaction in pull-down (BUPS1): did not interact with Arabidopsis CrRLK1Ls

MARLGAGAVLALLVAVAAVAAFLAVPASAKSGELSAMGLLAAKGGSGAGPQKCSGAVGECDVDEAEELGLSGGGLGSDDAVRRTLAQRKPTNRYISYAALRADQVPCNKRGRSYYSNCEAQKAANPYRRGCSAITRCARNMN (disulfide (positions not given here)) [ZmRALF2]
interaction in pull-down (ZmLLG2): interacted with ZmLLG1/2 | interaction in pull-down (BUPS2): interacted more strongly with ANX1/2 and BUPS1/2 compared with ZmRALF3 | interaction in pull-down (ZmPEX2): interacted with both ZmPEX proteins | interaction in pull-down (ANX2): interacted more strongly with ANX1/2 and BUPS1/2 compared with ZmRALF3 | interaction in pull-down (ZmLLG1): interacted with ZmLLG1/2 | interaction in pull-down (ZmPEX4): interacted with both ZmPEX proteins | interaction in pull-down (ANX1): interacted more strongly with ANX1/2 and BUPS1/2 compared with ZmRALF3 | interaction in pull-down (BUPS1): interacted more strongly with ANX1/2 and BUPS1/2 compared with ZmRALF3

MARLGAGAVLTLLLAVAAAAAFLAVPASAKVGDLSAVEFVAARGSSIPGQRSSKCSGAVGECGVDEEEELGLSGGGGIGAGDALRRTLAQRKPTNRYISYAALRADQVPCNKRGRSYYTNCAAQTAANPYRRGCSAITRCARSMN (disulfide (positions not given here)) [ZmRALF3]
interaction in pull-down (ZmLLG2): interacted with ZmLLG1/2 | interaction in pull-down (ZmPEX2): interacted with both ZmPEX proteins | interaction in pull-down (ZmLLG1): interacted with ZmLLG1/2 | interaction in pull-down (ZmPEX4): interacted with both ZmPEX proteins

MBP-tagged ectodomain of ZmFERL1 (domain or fragment)
Kd [2]: 1.73 µM

MGEAKLNNVTVLLVALLLLSSGVQDAAAMPGTLNYDAIVADEPNGKNKDLYRPVANANKYTRGCEPIERCRGAR (disulfide 64-70 (inferred)) [ZmRALF5]
interaction in pull-down (ANX2): did not interact with Arabidopsis CrRLK1Ls | interaction in pull-down (ANX1): did not interact with Arabidopsis CrRLK1Ls | interaction in pull-down (BUPS1): did not interact with Arabidopsis CrRLK1Ls

ZmFERL7 ectodomain as used in MST (tag not told: MBP or GST construct) (domain or fragment)
Kd [3]: 0.615 µM | Kd [4]: 3.53 µM

ZmFERL9 ectodomain as used in MST (tag not told: MBP or GST construct) (domain or fragment)
Kd [3]: 0.545 µM | Kd [4]: 1.9 µM
